From PubChem BioAssay
LEDGF integ inh – blocks HIV-1 LEDGF/p75-dependent DNA integration; inhibition, % at 3.7 µM; 370,000 compounds, 0.64% hits; TR-FRET IN-LEDGF/p75 DNA integration, Eu/Cy5;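 active = inhibition above the screen-wide mean plus 3 SD, cut at about 13% in these data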;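 also: signal is the Cy5 over europium emission ratio at 671 and 618 nm; 0% = plate median of compound wells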
UCH37 DUB inh – blocks the human deubiquitinase UCH37; Q9Y5K5; purified proteasome/UCH37, Ub-AMC cleavage fluorescence; inhibition, % (no concentration beside the values); 330,000 compounds, 0.33% hits;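 active = mean inhibition over replicate wells above about 20%, limit read from the data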;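 also: 0% = compound-free wells with enzyme and 100% = wells lacking proteasome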
Target sequence (Q9Y5K5 whole entry, looked up): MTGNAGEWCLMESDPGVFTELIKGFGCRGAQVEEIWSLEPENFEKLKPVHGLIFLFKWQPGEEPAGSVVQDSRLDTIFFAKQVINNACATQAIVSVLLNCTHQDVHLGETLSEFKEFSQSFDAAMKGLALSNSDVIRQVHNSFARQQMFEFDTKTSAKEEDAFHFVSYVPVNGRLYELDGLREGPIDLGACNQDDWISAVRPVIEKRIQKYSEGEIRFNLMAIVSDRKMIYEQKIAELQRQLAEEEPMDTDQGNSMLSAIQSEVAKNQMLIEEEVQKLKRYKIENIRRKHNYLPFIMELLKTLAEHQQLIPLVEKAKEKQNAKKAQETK
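Signal – fluorescence, ex 355 nm, em 460 nm · System – Proteasome-bound UCH37 · Input – 0.15 nM proteasome as dispensed · Timing – 30 min preincubation with enzyme, 25 min cleavage at room temperature · Read-out basis – percent inhibition of cleavage signal versus uninhibited and no-proteasome wells · Medium – Tris-HCl pH 7.4 with ATP-MgCl2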
TDP2 absorb – TDP2 (human) inhibition, absorbance primary screen; O95551; recombinant TDP2, T5PNP hydrolysis, p-nitrophenol absorbance 415 nm; inhibition, % at 12.8 µM; 370,000 compounds, 0.34% hits;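 active = inhibition above the mean of all tested compounds plus 3 SD, set per campaign, cut at about 25% in these data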;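 also: 0% = DMSO with enzyme and 100% = buffer with substrate but no TDP2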
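Test system: human TDP2 enzyme; Input: 120 nM TDP2 per well; Buffer or medium: Mg2+-containing Tris-HCl buffer, pH 7.5; Reagent: 5 mM T5PNP; Dosing: 12.8 µM single point, 1% DMSO; Incubation: reaction 2 h, 37 °C; Detection: p-Nitrophenol epi absorbance; Read-out: % inhibition relative to enzyme-containing and enzyme-free wells; Replicates: single well per compound.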
Casp6 inh – inhibitors of human caspase-6 | P55212 | purified caspase-6, Z-VEID-R110 cleavage fluorescence | inhibition, % at 12.5 µM | 350,000 compounds, 0.53% hits | AID 686996;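 active = mean inhibition across replicates at least about 35%, with every replicate also reaching that limit, limit read from the data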;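 also: 0% = median of neutral control wells and 100% = no fluorescence left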
Target sequence (P55212 24-179 limits assumed): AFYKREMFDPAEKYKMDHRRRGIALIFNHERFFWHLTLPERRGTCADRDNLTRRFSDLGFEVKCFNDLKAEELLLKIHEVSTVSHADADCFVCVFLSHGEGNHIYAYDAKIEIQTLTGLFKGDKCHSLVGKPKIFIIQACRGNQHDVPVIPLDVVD
Target sequence (P55212 194-293 limits assumed): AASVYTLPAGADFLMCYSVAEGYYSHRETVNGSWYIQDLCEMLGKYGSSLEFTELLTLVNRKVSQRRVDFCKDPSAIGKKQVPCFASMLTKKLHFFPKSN
NSD2 inh – inhibitors of human histone methyltransferase NSD2. NSD2 peptide methylation, AlphaScreen, 120 min. inhibition, % at 12.5 µM. 310,000 compounds, 0.54% hits. AID 743445; in the data active = inhibition above about 50%
IN multimer act – counter-screen for LEDGF/p75 integration inhibitors: HIV-1 integrase multimerization activators; shares compounds with LEDGF integ inh; TR-FRET HIV-1 integrase multimerization, biochemical; activation, % at 7.7 µM; 2,000 compounds, 17% hits; AID 1053131; in the data active = activation above about 8.9%
TR-FRET interf – counter-screen for LEDGF/p75 integration inhibitors: TR-FRET optical interference; shares compounds with LEDGF integ inh; TR-FRET optical interference counterscreen, HIV-1 IN multimerization; inhibition, % at 7.7 µM; 2,000 tested, under 10 active; AID 1053135;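 active = inhibition above the mean over all tested compounds plus 3 SD, which no compound reached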;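 also: 0% = integrase with antibodies and DMSO and 100% = antibodies without integrase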
LEDGF integ conf – LEDGF/p75-dependent HIV-1 integration inhibition, confirmation; shares compounds with LEDGF integ inh; TR-FRET LEDGF/p75-dependent HIV-1 integration, biochemical; inhibition, % at 3.7 µM; 2,000 compounds, 36% hits; in the data active = inhibition above about 14%
Starred values were filed as active, the others as inactive; x = no result shown. An excerpt weighted towards active compounds, which were near 1.3% of everything screened.

SMILES	LEDGF integ inh	UCH37 DUB inh	TDP2 absorb	Casp6 inh	NSD2 inh	IN multimer act	TR-FRET interf	LEDGF integ conf
Cc1nnc(NN=Cc2ccc(-c3ccccc3[N+](=O)[O-])o2)n1N	x	13.5	x	x	x	x	x	x
O=C(NN=Cc1ccc[nH]1)c1c[nH]c2ccccc12	x	6.3	x	x	x	x	x	x
COc1ccc(/C=C/C(=O)N2CCCc3ccccc32)cc1	21.1*	3.6	-1.8	9.3	x	9.5*	-34.1	19.1*
Nn1c(COc2ccccc2F)nnc1SCC(=O)NC1CCCC1	-2.1	0.6	-7.1	-4.2	-2.0	x	x	x
Cc1nn(-c2ccccc2)cc1C=NNC(N)=S	x	6.1	x	x	x	x	x	x
O=C(NN=Cc1cccc(Cl)c1)c1ccc(Cn2cccn2)o1	x	1.3	x	x	x	x	x	x
CC1CCCC(C)N1/N=C/c1ccc(O)c(O)c1 (configuration not stated)	19.9*	x	-6.3	24.8	60.0*	21.6*	-76.8	52.9*
CCc1nonc1NC(=O)c1oc2cc(C)c(C)cc2c1C	-1.9	-3.1	-2.2	-2.1	0.2	x	x	x
Cc1ccc(S(=O)(=O)Oc2ccc(C)cc2C=N/N=C2\NC(=O)C(C)S2)cc1 (configuration not stated)	x	6.8	x	x	x	x	x	x
O=C1C=C(O)CC(c2ccco2)C1 (configuration not stated)	37.9*	-2.1	-7.2	x	4.2	1.5	-7.7	21.5*
NN=C(c1ccccc1)C12CN3CN(CN(C3)C1)C2	x	3.1	x	x	x	x	x	x
O=C(/C=C/c1ccco1)Nc1sc2c(c1C(=O)O)CCC2	20.8*	13.6	15.1	60.7*	10.8	2.5	-9.1	-3.5
CC1=CC(c2ccccc2)=NS(=O)(=O)N1	-0.6	7.5	2.7	-0.2	x	x	x	x
CC(=NNc1ccc(S(N)(=O)=O)cc1[N+](=O)[O-])c1cccnc1	x	4.1	x	x	x	x	x	x
C/C(=N/NC(=O)c1cc(O)c(O)c(O)c1)c1ccc([N+](=O)[O-])cc1	31.2*	x	-2.0	74.3*	16.5	19.4*	-97.9	51.3*
COc1ccc(-c2csc(C(C)(O)c3cccc(OC)c3)n2)cc1 (configuration not stated)	21.7*	x	-7.5	1.3	-0.8	0.0	-0.2	-4.7
CC(C)(C)c1ccc(S(=O)(=O)/N=C2\C=C(NS(=O)(=O)c3ccccc3)C(=O)c3ccccc32)cc1	16.2*	x	22.1	49.5*	108.4*	-1.3	4.6	-6.2
C(=NNCc1ccccc1)c1ccc2ncccc2c1	x	7.9	x	x	x	x	x	x
Cn1c(=O)c2ccccc2n(Cc2cccc(F)c2)c1=O	21.3*	3.4	-4.0	-0.4	28.4	0.9	-3.4	-0.5
Cc1ccc(-c2nc(NC(=O)CSc3cc(C)c4ccccc4n3)ns2)cc1	2.9	5.6	3.6	-2.0	x	x	x	x
CC(=NNC(=O)CNC(=O)c1cccc(F)c1)c1ccc2ccccc2c1	x	1.7	x	x	x	x	x	x
COc1ccc(-n2nc3cc(C)c(N)cc3n2)cc1Cl	14.8*	-146.6	-8.3	21.4	5.8	-0.3	1.6	-5.7
COc1cc2c(C#N)c(N3CCCCC3)nc(N)c2c(N)n1	33.5*	-36.2	9.5	x	-11.5	0.5	-2.6	1.2
Cc1ccc(C)c(N2CCN(C(=O)c3ccc4nc(-c5ccco5)c(-c5ccco5)nc4c3)CC2)c1	40.4*	-63.6	-8.0	x	7.8	3.8	-13.9	21.6*
CCn1c(=O)[nH]c2ccccc2c1=O	1.4	0.6	7.5	x	4.5	x	x	x
SMILES	LEDGF integ inh	UCH37 DUB inh	TDP2 absorb	Casp6 inh	NSD2 inh	IN multimer act	TR-FRET interf	LEDGF integ conf
CC(CC(=O)Nc1ccc(Cl)cn1)=NNC(=O)Cc1cccs1	x	6.4	x	x	x	x	x	x
O=C(O)CCC(=NNC(=O)c1ccccc1)c1cccs1	x	3.9	x	x	x	x	x	x
O=C(CNC(=O)c1ccncc1)NN=Cc1cc(Br)ccc1OCc1ccccc1	x	2.7	x	x	x	x	x	x
O=C(NN=Cc1ccc(F)c(F)c1)c1cc2c(s1)-c1ccccc1CC2	x	-186.5	x	x	x	x	x	x
O=C(CSc1nc2ccccc2o1)NC(=O)NCc1ccco1	0.6	1.3	-6.0	x	-0.4	x	x	x
Cc1ccc(CN2CCN(C(=O)c3ccncc3)CC2)cc1	75.5*	0.3	12.7	0.1	-0.5	0.2	-1.2	4.5
Cc1nn(C)c(C)c1/C=N/NC(=O)CCn1cc([N+](=O)[O-])cn1	14.9*	x	-5.0	1.1	-1.2	0.0	0.1	-0.9
CCc1nnc(NC(=O)c2oc3cc(C)c(C)cc3c2C)s1	16.0*	-4.8	-3.8	x	2.7	2.9	-14.7	-3.1
Cc1nc2ccccc2n2c(O)c(CC(=O)O)cc12	22.7*	-404.0	8.4	x	1.7	6.8	-34.4	16.5*
Cc1ccc(Cn2c(N3CCNCC3)nc3c2c(=O)[nH]c(=O)n3C)cc1	-6.6	1.2	-8.1	3.8	0.0	x	x	x
COc1ccc(C(=O)ON=C(c2ccccc2)c2ccncc2)cc1OC	x	0.5	x	x	x	x	x	x
COc1cc(CCCN2CCNC[C@H]2Cc2cccc3ccccc23)cc(OC)c1OC	43.8*	-0.7	9.1	-2.4	x	-0.2	1.3	-9.3
O=C(NCCc1ccccc1)c1ccc2nc(-c3ccco3)c(-c3ccco3)nc2c1	x	-95.7	x	x	x	x	x	x
COc1ccc(C=NNC(=O)C2CC2)c(OC)c1OC	x	-1.6	x	x	x	x	x	x
CCOc1cccc(-c2cc(C(=O)NN=Cc3ccc(OC)c(CN4CCOCC4)c3)c3ccccc3n2)c1	x	-3.4	x	x	x	x	x	x
COc1cc(/C=C2\CCc3c2nc2ccccc2c3C(=O)O)cc(OC)c1OC	25.9*	-14.5	2.7	49.1*	x	7.4	-37.4	33.9*
CCCc1cc(=O)[nH]c(SCC(=O)NCCCC(=O)OCC)n1	1.1	1.6	-4.1	x	-0.5	x	x	x
CC(C)c1cccc(-c2csc(C(C)(O)c3ccccc3)n2)c1 (configuration not stated)	16.2*	x	-2.8	2.7	-2.3	0.2	-1.0	-10.3
Cc1cc(C)n(-c2nc3ccccc3nc2NCCc2ccccc2)n1	20.9*	-51.1	0.3	-1.4	x	0.0	0.1	1.6
O=C(CCC1CCCCC1)Nc1nccs1	20.9*	3.7	1.4	-4.9	-4.3	0.0	-0.1	-3.8
O=C1/C(=C/c2ccco2)SC(=S)N1CC1CCCO1 (configuration not stated)	15.5*	x	5.0	61.1*	25.7	4.3	-21.9	15.2*
CN(C)c1ccc(C=NN(CCC#N)C2=NS(=O)(=O)c3ccccc32)cc1	x	2.5	x	x	x	x	x	x
Cc1cccc(C)c1OCC(=O)NN=C/C=C/c1ccco1	x	2.4	x	x	x	x	x	x
